Apaf-1 act: human Apaf-1 activation. actives 0.31% (n = 330,000). O14727. activity change, negative = activation, % at 20 µM. Apaf-1 apoptosome caspase-3 activation, DEVD-Rh110 fluorescence; stronger effect = lower value;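 active = activity change at or below -40% at 20 µM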
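Schedule: 30 min preincubation, 50 min reaction, room temperature / System: biochemical Apaf-1 apoptosome reconstitution / Medium: 20 mM HEPES pH 7.5 with CHAPS, BSA / Evaluation: Caspase-3 cleavage activity downstream of Apaf-1 activation / Detection: Caspase-3-released Rh110 fluorescence, 540 nm emission, 480 nm excitation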
Rh110 interf act: interferes with Rh110 fluorescence, flagging false Apaf-1 activators | shares compounds with Apaf-1 act | Rh110 fluorescence interference, quenched caspase reaction, Ex480/Em540 | fluorescence interference (activity change), % at 20 µM, hits read low | 980 tested, under 10 active;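 active = mean activity change at or below -40% when tested at 20 µM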
Apaf-1 act conf: Apaf-1 (human) activation, single-dose confirmed; shares compounds with Apaf-1 act; reconstituted apoptosome caspase-3 activity, DEVD-Rh110 fluorescence; stronger effect = lower value; activity change, negative = activation, % at 20 µM; actives 5% (n = 980); AID 504617;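 active = mean activity change at or below -40%, meaning activation of 40% or more, at 20 µM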
Apaf1 act interf: counter-screen for Apaf-1 activators: fluorescence interference, dose response; fluorescence interference counterscreen, Apaf-1 activator assay; 55 tested, under 10 active; AID 588592; shares compounds with Apaf-1 act; EC50, µM; call rule not given here
Active calls of the source: *. Not all results are given here.

Screening O=C1c2ccccc2C(O)N1Cc1cccs1 (stereo not drawn) returned Apaf-1 act -41*, Rh110 interf act 0 and Apaf-1 act conf 4.
`C=C(C)C(=O)Nc1cccc(C2=NOC3(C2)C[C@@H](C(N)=O)N(C(=O)C(=C)C)C3)c1` (stereo partly drawn) gave Apaf-1 act -291*, Rh110 interf act 1, Apaf-1 act conf -133* and Apaf1 act interf >100.
Screening O=C1NCN(c2ccccc2)C12CCN(CCCC(c1ccc(F)cc1)c1ccc(F)cc1)CC2 returned Apaf-1 act 55.
`Cc1ccccc1C(=O)c1cccn1CC(=O)NCc1ccc(Cl)cc1` gave Apaf-1 act -92*, Rh110 interf act 7 and Apaf-1 act conf 16.
NC(=O)C1CCN(C2=C(Cl)C(=O)c3ccccc3C2=O)CC1 was read as Apaf-1 act 73.
`CCN(CC(=O)Nc1ccc2c(c1)OCCO2)S(=O)(=O)c1ccc(C)cc1` gave Apaf-1 act -78*, Rh110 interf act -6 and Apaf-1 act conf 11.
`O=C(CCS(=O)(=O)c1ccc(Br)cc1)NCc1ccco1` gave Apaf-1 act -88*, Rh110 interf act 9, Apaf-1 act conf -51* and Apaf1 act interf >100.
`CCc1ccccc1NC(=O)CCNS(=O)(=O)c1cc(Br)cnc1N` gave Apaf-1 act 49.
For CCOC(=O)C1Nc2ccccc2C2C(O)C(O)CC12 (stereo not drawn) the results were Apaf-1 act 66.
For CCC(C)Nc1ccc(NC(C)CC)cc1 (stereo not drawn) the results were Apaf-1 act 43.
`CCOC(=O)c1nn(-c2ccc(C)c(C)c2)c(=O)c2c(N)scc12` gave Apaf-1 act 56.
For CCOc1ccc2[nH]c(=O)c(CN(CC3CCCN3CC)C(=O)NCc3ccccc3)cc2c1 (stereo not drawn) the results were Apaf-1 act -137*, Rh110 interf act 0 and Apaf-1 act conf 9.
`COc1ccccc1C(CNC(=O)c1cccc(S(=O)(=O)Nc2ccc(C)cc2)c1)N(C)C` (stereo not drawn) gave Apaf-1 act 46.
`COc1ccc(C[C@H]2CN3C(=NC[C@@H]3Cc3ccccc3)N2CCNC(=O)CCC2CCCCC2)cc1` gave Apaf-1 act 52.
For Cc1cc2oc3cc(NCCC4CCCN4C)ccc3c(=O)c2cc1C (stereo not drawn) the results were Apaf-1 act 44.
For Cc1cc(C)c2c(=O)c(/C=C3\NC(=S)NC3=O)coc2c1 the results were Apaf-1 act -99*, Rh110 interf act 10, Apaf-1 act conf -63* and Apaf1 act interf >100.
`CCCCCCCCCCCCCCCC[n+]1cccc(C(=O)N(CC)CC)c1` gave Apaf-1 act 74.
`Oc1ccc(C=Nc2cccc3ncccc23)c(O)c1` gave Apaf-1 act 87.
`O=C(Cc1ccccc1)NC1(O)C(=O)c2ccccc2C1=O` gave Apaf-1 act 85.
`CSCCC(NC(=O)c1ccco1)C(=O)N1CCCC(C(F)(F)F)C1` (stereo not drawn) gave Apaf-1 act -394*, Rh110 interf act -7 and Apaf-1 act conf 27.
For NC(=O)C1(N2CCCCC2)CCN(C(=S)Nc2cccc(Cl)c2)CC1 the results were Apaf-1 act -43*, Rh110 interf act 1 and Apaf-1 act conf 14.
Screening N#C/C(=N/Nc1ccccc1[N+](=O)[O-])C(N)=S returned Apaf-1 act -40*, Rh110 interf act 10 and Apaf-1 act conf 4.
Screening COC(=O)c1ccccc1NC1=C/C(=N\S(=O)(=O)c2ccc(C(=O)O)cc2)c2ccccc2C1=O returned Apaf-1 act 95.
`Clc1ccccc1-c1nn2c(-c3ccncc3)nnc2s1` gave Apaf-1 act 47.
`COc1cc(OC)c(C2CC(=O)N3CN(c4ccccc4C)CSC3=C2C#N)cc1OC` (stereo not drawn) gave Apaf-1 act 66.
`CC(C)(C)c1ccc(C(=O)NNC(=S)NCc2ccco2)cc1` gave Apaf-1 act -41*, Rh110 interf act 6 and Apaf-1 act conf 14.
For CCOC(=O)c1c(NC(=O)c2ccno2)c2cc([N+](=O)[O-])ccc2n1C the results were Apaf-1 act -45*, Rh110 interf act 9 and Apaf-1 act conf 5.
For COc1cc2c(cc1OC)CN(Cc1cc(=O)n3c(-c4ccccc4)csc3n1)CC2 the results were Apaf-1 act 42.
Screening C[C@@]12CCC=C[C@H]1[C@H](c1ccc3ccccc3c1Br)N(Cc1ccccc1)C2=O returned Apaf-1 act 49.
CC(C)N(Cc1cc2ccccc2[nH]c1=O)C(=O)C1CCCCC1 was read as Apaf-1 act 57.
`CN1CCN(c2ccc(NC(=O)c3ccc(-c4ccc(Cl)cc4)o3)cc2)CC1` gave Apaf-1 act 65.
CCCC[n+]1ccn(C2=C([O-])c3ccccc3C(=O)/C2=N\S(=O)(=O)c2ccc(Cl)cc2)c1 was read as Apaf-1 act 52.
CCCCCCCCCCCCCCCC[n+]1cccc2ccccc21 was read as Apaf-1 act 91.
Screening CC(C)[C@H](CO)Nc1nc(Nc2ccc(Cl)c(C(=O)O)c2)c2ncn(C(C)C)c2n1 returned Apaf-1 act 44.
For CN(C)C/C=C/C(=O)Nc1cccc(-c2c[nH]c3ncnc(Oc4ccc(NC(=O)CC(=O)Nc5ccc(F)cc5)cc4F)c23)c1 the results were Apaf-1 act 63.
CC1=NN(c2ccc(C(=O)O)c(N)c2)C(=O)C1 was read as Apaf-1 act 62.
Screening CN(C)CCCNS(=O)(=O)c1ccc(N2CCC(c3ccc(Cl)cc3)=N2)cc1 returned Apaf-1 act 73.
Screening CC1CCN(C2=C(NS(=O)(=O)c3ccc(Cl)cc3)C(=O)c3ccccc3C2=O)CC1 returned Apaf-1 act 46.
For CCN1CCN(C2=C(NS(=O)(=O)c3ccccc3)C(=O)c3ccccc3C2=O)CC1 the results were Apaf-1 act 82.
O=C(NC1CCS(=O)(=O)C1)Oc1ccccc1 (stereo not drawn) was read as Apaf-1 act 51.
For Nc1ccc(N2CCCCCC2)cc1 the results were Apaf-1 act 93.
Screening CCOc1ccc(NC(=O)CC2C(=O)N(c3ccccc3)C(=S)N2Cc2ccccn2)cc1 (stereo not drawn) returned Apaf-1 act -44*, Rh110 interf act 8 and Apaf-1 act conf 10.
For CC(C)=CCc1c(O)c(CC=C(C)C)c2c(c1O)C(=O)CC(c1ccc(O)cc1)O2 (stereo not drawn) the results were Apaf-1 act -150*, Rh110 interf act 16 and Apaf-1 act conf 23.
CC(=O)Nc1ccc(NC(=O)C2CCCN2C(=O)Nc2ccc(F)cc2)cc1 (stereo not drawn) was read as Apaf-1 act -208*, Rh110 interf act 4 and Apaf-1 act conf 15.
